DAGLB inh: DAGLB lipase inhibitors, primary screen, biochemical, fluorescence, HTS; Diacylglycerol lipase-beta (Homo sapiens), Q8NCG7; HEK293T DAGLB membrane lysate, EnzChek fluorogenic substrate; inhibition, % at 5.17 µM; hit rate 0.059% among 340,000; AID 504411, 2011; in the data active = inhibition above about 34%;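 note: 0% = enzyme with vehicle and 100% = wells lacking enzyme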
hiPSC survival: enhancers of single-cell hiPSC survival, primary screen, ATPlite luminescence; 100% = ROCK inhibitor wells, 0% = DMSO; survival enhancement, % at 20 µM; hit rate 0.044% among 360,000; in the data active = survival enhancement above about 18%;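 note: cells exposed to compounds for 16 hours before the ATP read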
APJ antag: antagonists of human apelin receptor APJ, primary screen, CHO-K1 cells, beta-arrestin complementation, luminescence; P35414; inhibition, % at 20 µM; hit rate 0.32% among 330,000; AID 2521, 2010;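 active = inhibition above about 40% at 20 µM, limit read from the data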;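 note: cells challenged with 10 nM apelin-13 agonist together with compound; plate controls were apelin-13 plus DMSO wells for no effect and DMSO wells lacking apelin-13 for full effect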
APJ agonist: agonists of human apelin receptor APJ, primary screen, CHO-K1 cells, PathHunter beta-arrestin, luminescence; hit rate 0.11% among 330,000; AID 2520, 2010; 0% DMSO wells, 100% apelin; P35414; activation, % at 20 µM;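 active = activation more than six SD over the plate average, tested at 20 µM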;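 note: 0% = DMSO alone and 100% = apelin-13 at 10 nM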
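Test system: CHO-K1 APJ beta-arrestin complementation cell line | Compound: Single test compound dose, 20 µM final, 1% DMSO | Incubation: Compound 90 min 25 °C, reagent 1 h | Measured by: beta-gal luminescence | Read-out basis: APJ–arrestin association signal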
CXCR6 block: CXCR6 receptor inhibitors, primary screen, cell-based, beta-arrestin, luminescence, CHO-K1 PathHunter, 1536-well | AID 602244, 2012 | inhibition, % at 20 µM | hit rate 0.36% among 360,000 | C-X-C chemokine receptor type 6 (Homo sapiens), O00574; in the data active = inhibition above about 34%, passing the limit was not always enough;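 note: antagonist mode with CXCL16 agonist at 10 nM final; 0% = 10 nM CXCL16 with DMSO and 100% = unstimulated wells without agonist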
CCR6 antagonist: CCR6 receptor antagonists, primary screen, cell-based, CHO-K1, luminescence, beta-arrestin, uHTS; hit rate 0.49% among 340,000; AID 493098, 2011; inhibition, % at 20 µM; CHO-K1 CCR6 PathHunter beta-arrestin, CCL20-stimulated; C-C chemokine receptor type 6 (Homo sapiens), P51684;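 active = compounds whose inhibition of the agonist-driven luminescence signal at 20 µM reaches about 50%, limit read from the data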;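 note: cells stimulated with CCL20 at 14 nM final; plate controls were DMSO with CCL20 for no effect and DMSO without agonist for full effect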
Target sequence (P51684 whole entry, looked up): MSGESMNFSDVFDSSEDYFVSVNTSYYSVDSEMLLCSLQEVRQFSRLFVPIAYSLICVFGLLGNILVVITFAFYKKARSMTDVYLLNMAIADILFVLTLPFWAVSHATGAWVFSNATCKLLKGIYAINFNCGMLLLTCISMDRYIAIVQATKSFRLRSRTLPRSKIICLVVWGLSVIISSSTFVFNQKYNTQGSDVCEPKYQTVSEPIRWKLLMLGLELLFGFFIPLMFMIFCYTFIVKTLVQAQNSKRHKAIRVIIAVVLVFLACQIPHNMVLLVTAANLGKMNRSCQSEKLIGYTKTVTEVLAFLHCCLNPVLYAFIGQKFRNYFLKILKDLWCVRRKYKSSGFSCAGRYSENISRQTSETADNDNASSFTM
An asterisk follows results filed as active; ! = a repeat was not active. Rows were chosen to be rich in hits. Some 0.86% of all compounds tested hit in one or more screens of this group.

How did O=C1Nc2ccccc2C1=Nc1ccc(-c2nnc3n2CCCCC3)cc1 do in these assays?
DAGLB inh: -3; hiPSC survival: 6; APJ antag: -14; APJ agonist: -4; CXCR6 block: 4; CCR6 antagonist: 62*!

Results for N#C/C(=C\c1ccc(-c2ccccc2[N+](=O)[O-])o1)C(=O)Nc1nc(-c2cccs2)cs1 ?
DAGLB inh: 20; hiPSC survival: -1; APJ antag: 23; APJ agonist: -6; CXCR6 block: 36; CCR6 antagonist: 51*

Results for Cc1ccc(-c2nc3cnccn3c2Nc2c(C)cccc2C)o1 ?
DAGLB inh: 1; hiPSC survival: 0; APJ antag: -16; APJ agonist: 2; CXCR6 block: 31; CCR6 antagonist: 67*

Results for CCOC(=O)C1=NN(C(=O)c2ccccc2)C(O)(c2ccc(C)cc2)C1 (stereo not drawn) ?
DAGLB inh: 5; hiPSC survival: 1; APJ antag: -3; APJ agonist: -3; CXCR6 block: 8; CCR6 antagonist: 12

Results for CC(C)CC1Nc2ncnc(N3CCN(c4ccccc4)CC3)c2N(Cc2ccc(Br)cc2)C1=O (stereo not drawn) ?
DAGLB inh: 0; hiPSC survival: -2; APJ antag: 21; APJ agonist: 2; CXCR6 block: 21; CCR6 antagonist: 12

Results for COc1ccc(C(=O)CNc2ccc(C)cc2C)cc1 ?
DAGLB inh: -4; hiPSC survival: -1; APJ antag: 24; APJ agonist: -15; CXCR6 block: 43*; CCR6 antagonist: 79*

What do the screens show for `CCC(NC(=S)NCc1ccc(F)cc1)c1ccc(C)cc1` (stereo not drawn)?
DAGLB inh: -1; hiPSC survival: 0; APJ antag: 7; APJ agonist: 10; CXCR6 block: -1; CCR6 antagonist: 11

What do the screens show for `COc1cccc(OC)c1OCCCN1CCC(Cc2ccccc2)CC1`?
DAGLB inh: 0; hiPSC survival: 0; APJ antag: 11; APJ agonist: -3; CXCR6 block: -1; CCR6 antagonist: 21

How did COC(=O)c1c(C)c2c(C)cc3ccccn3c-2c1C(=O)OC do in these assays?
DAGLB inh: 0; hiPSC survival: 8; APJ antag: -8; APJ agonist: -3; CXCR6 block: -1; CCR6 antagonist: 11

Results for CCC(OC(=O)c1ccc(S(C)(=O)=O)c([N+](=O)[O-])c1)C(=O)NC1C2CC3CC(C2)CC1C3 (stereo not drawn) ?
hiPSC survival: 30*; CXCR6 block: 17

What do the screens show for `CC(C)CC1C(=O)N(Cc2cn(CCC3OCCCO3)nn2)CCS(=O)(=O)N1Cc1ccc(-c2ccc(Cl)nc2)cc1` (stereo not drawn)?
DAGLB inh: -2; hiPSC survival: -2; CXCR6 block: -10

Results for O=C(NCCO)C(=O)NCC1OCCCN1S(=O)(=O)c1cc(F)ccc1F (stereo not drawn) ?
DAGLB inh: 3; hiPSC survival: 0; APJ antag: 16; APJ agonist: -7; CXCR6 block: 7; CCR6 antagonist: 4

Results for CC(=O)Nc1nc(-c2ccc([N+](=O)[O-])cc2)cs1 ?
DAGLB inh: 0; hiPSC survival: -2; APJ antag: -3; APJ agonist: -4; CXCR6 block: 1; CCR6 antagonist: 0

What do the screens show for `COc1cc(C2Nc3cc(C)c(C)cc3NC3=C2C(=O)CC(C)(C)C3)ccc1OC(C)=O` (stereo not drawn)?
DAGLB inh: 3; hiPSC survival: 0; APJ antag: -21; APJ agonist: -1; CXCR6 block: 2; CCR6 antagonist: 3

What do the screens show for `N#CC(C#N)=c1ccc2c(c1)NC1(CCCCC1)N=2`?
DAGLB inh: 23; hiPSC survival: -6; APJ antag: 28; APJ agonist: -6; CXCR6 block: 27; CCR6 antagonist: 54*

Results for CC(C)[C@H](NS(=O)(=O)c1cccc(C(F)(F)F)c1)C(=O)OCC(=O)NC(=O)NCc1ccco1 ?
DAGLB inh: 3; hiPSC survival: 0; APJ antag: 7; APJ agonist: -1; CXCR6 block: 2; CCR6 antagonist: 5

What do the screens show for `CC(C)(C)C(=O)NC(=S)NNC(=O)c1sc2ccccc2c1Cl`?
DAGLB inh: 1; hiPSC survival: 0; APJ antag: 40; APJ agonist: 1; CXCR6 block: 62*; CCR6 antagonist: 73*

What do the screens show for `Cc1cc(C)c2c(CN3CCCCCCC3)cc(=O)oc2c1`?
hiPSC survival: 0; CXCR6 block: 3

How did CC1OC2CC(=O)OC2C2=C1C(=O)c1c(O)cccc1C2=O (stereo not drawn) do in these assays?
hiPSC survival: 0; CXCR6 block: 79*

How did N#Cc1ccc(C(=O)OCC(=O)NC(=O)NCc2ccccc2)cc1 do in these assays?
DAGLB inh: 0; hiPSC survival: -1; APJ antag: 11; APJ agonist: -4; CXCR6 block: -8; CCR6 antagonist: 9

What do the screens show for `Oc1cccc2ccc(/C=C/c3ccccc3Br)nc12`?
DAGLB inh: -11; hiPSC survival: 0; APJ antag: 34; APJ agonist: -11; CXCR6 block: 32; CCR6 antagonist: 62*

Results for CCCCCCCCCCCCCCCCn1cc[n+](C)c1 ?
DAGLB inh: 3; hiPSC survival: -6; APJ antag: 22; APJ agonist: -2; CXCR6 block: 16; CCR6 antagonist: 57*!

What do the screens show for `COc1ccc(C(=O)NNC(=S)NC(=O)C(C)(C)C)cc1`?
DAGLB inh: 1; hiPSC survival: 0; APJ antag: 28; APJ agonist: -9; CXCR6 block: 36; CCR6 antagonist: 62*

Results for CCN1C/C(=C\c2cccc([N+](=O)[O-])c2)C(=O)/C(=C/c2cccc([N+](=O)[O-])c2)C1 ?
DAGLB inh: 3; hiPSC survival: 56*; CXCR6 block: 31; CCR6 antagonist: 73*

What do the screens show for `CCOC(=O)/C(C#N)=N/Nc1c(C)n(C)n(-c2ccccc2)c1=O`?
hiPSC survival: 0; APJ antag: 13; APJ agonist: -1; CXCR6 block: 11; CCR6 antagonist: 17

How did CC(OC(=O)c1ccc(S(C)(=O)=O)c([N+](=O)[O-])c1)C(=O)NC1C2CC3CC(C2)CC1C3 (stereo not drawn) do in these assays?
hiPSC survival: 24*; CXCR6 block: 11

Screening data deposited in PubChem by several laboratories.
